Results on six molecules are retold here after ChEMBL document CHEMBL1122721, “Synthesis and antiarrhythmic activity of new 1-[1-[2-[3-(alkylamino)-2-hydroxypropoxy]phenyl]vinyl]-1 H-imidazoles and related compounds” (J Med Chem, 1984).

The pA2 is the negative logarithm of the molar antagonist concentration that doubles the agonist concentration needed for the same response. Broadly, the LD50 is the dose expected to kill half of the subjects tested. Low readings indicate a more toxic substance, high ones a less toxic substance.

The structures appear in SMILES notation. Several values for one entry are separate records, joined by “and”; a condition that tells them apart may be missing. Equal values may be shown once.

Data set [1] relates to Canis familiaris. Briefly: Effect on ischemic arrhythmias was studied in dogs, by glass bead method. 10 mg/kg was administered perorally and percent sinus beats after compound administration, was reported. The data set is classed as functional, Canis lupus familiaris. The note with it: route oral. The essentials:
(§1)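 Conscious dogs with ischemic ventricular arrhythmias persisting for 24 h after a glass bead was inserted into a coronary artery. Compound was given iv or orally. Lead II ECG recorded continuously by telemetry. Percent sinus beats taken before and after dosing, plus duration of effect (min).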

Data set [2] relates to Canis familiaris. Description: Effect on ischemic arrhythmias was studied in dogs, by glass bead method. 10 mg/kg was administered perorally and percent sinus beats before compound administration, was reported. The data set is classed as functional, Canis lupus familiaris. The note with it: route oral. The essentials: as §1
The test system of data set [3] is Canis familiaris. Briefly: Effect on ischemic arrhythmias was studied in dogs. 3 mg/kg was injected intravenously and percent sinus beats after compound administration, was reported. The format is functional, Canis lupus familiaris. The note with it: route intravenous. Put shortly:
as §1

The subject of data set [4] is Canis familiaris. Briefly: Effect on ischemic arrhythmias was studied in dogs. 3 mg/kg was injected intravenously and percent sinus beats before compound administration, was reported. The format is functional, Canis lupus familiaris. The following applies: route intravenous. The essentials:
as §1

For another data set, the species on record is Cavia porcellus. Briefly: Maximal follow rate showing the contractile frequencies of atria to electrical stimulation 10 min after incubation with right atria of guinea pig. The data set is classed as functional. The essentials: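 Isolated right atria driven by electrical stimulation (Dawes' method). Maximal follow rate, the highest contractile frequency the atria follow, measured as an index of refractory period 10 min after incubation with compound.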

The subject of data set [5] is Mus musculus. Briefly: Compound was evaluated for ventricular tachycardia activity in intravenously administered mice, 3 min before aconitine infusion, at a dose of 3 mg/kg; S=significant antiarrhythmic effect. The format is functional, organism-based. Details: dose 3 mg/kg. The note with it: Heart. Put shortly: (§2)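 Aconitine arrhythmia model in pentobarbital-anesthetized male mice (20-35 g). Test compound was given iv 3 min or po 30 min before continuous tail-vein infusion of aconitine (0.685 µg/min). Lead II ECG recorded; onset times of ventricular extrasystole (VES) and ventricular tachycardia (VT) were measured.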

Data set [6] deals with Mus musculus. Description: Compound was evaluated for ventricular tachycardia activity in perorally administered mice, 30 min before aconitine infusion, at a dose of 10 mg/kg; S=significant antiarrhythmic effect. The data set is classed as functional, organism-based. Details: dose 10 mg/kg. The note with it: Heart. Put shortly: as §2
The target of data set [7] is Adrenergic receptor beta (Cavia porcellus). Briefly: Beta adrenergic receptor blocking activity measured by the inotropic effect was determined 1 hr after pretreament of the right atria in guinea pig.
For data set [8] the target is unchanged. Description: Beta adrenergic receptor blocking activity measured by the chronotropic effect was determined 1 hr after pretreatment of the right atria in guinea pig.
The subject of data set [9] is Mus musculus. Description: Compound was evaluated for ventricular extrasystole, 3 min before aconitine infusion, at a dose of 3 mg/kg, intravenously administered in mice; S=significant antiarrhythmic effect. The note with it: Heart.
A short description of data set [10]: Lethal dose in mice (LD50) (following i.v. dosing). The note with it: mouse, in vivo, iv.
For data set [11], the system named is Mus musculus. Briefly: Compound was evaluated for ventricular extrasystole activity, 30 min before aconitine infusion, at a dose of 10 mg/kg, perorally administered in mice; S=significant antiarrhythmic effect. The following applies: Heart.
Data set [12] deals with Mus musculus. Description: Compound was evaluated for ventricular extrasystole activity, 3 min before aconitine infusion, at a dose of 30 mg/kg, intravenously administered in mice; S=significant antiarrhythmic effect. The data set is classed as functional, organism-based. Also on record: dose 30 mg/kg. The note with it: Heart. The essentials: as §2
Data set [13] deals with Mus musculus. Briefly: Compound was evaluated for ventricular tachycardia activity in intravenously administered mice, 3 min before aconitine infusion, at a dose of 1 mg/kg; S=significant antiarrhythmic effect. The format is functional, organism-based. Also on record: dose 1 mg/kg. The note with it: Heart. Put shortly: as §2
Data set [14] deals with Mus musculus. Description: Compound was evaluated for ventricular tachycardia activity in perorally administered mice, 30 min before aconitine infusion, at a dose of 30 mg/kg; S=significant antiarrhythmic effect. The data set is classed as functional, organism-based. Also on record: dose 30 mg/kg. The note with it: Heart. Put shortly:
as §2

The species entered for data set [15] is Canis familiaris. Description: Duration of ischemic arrhythmias in dogs determined in minutes.
For data set [16], the system named is Mus musculus. Briefly: Compound was evaluated for ventricular extrasystole, 30 min before aconitine infusion, at a dose of 10 mg/kg, perorally administered in mice; S=significant antiarrhythmic effect. The format is functional, organism-based. Details: dose 10 mg/kg. The following applies: Heart. Put shortly:
as §2

Data set [17] deals with Mus musculus. Description: Compound was evaluated for ventricular extrasystole activity, 3 min before aconitine infusion, at a dose of 1 mg/kg, intravenously administered in mice; S=significant antiarrhythmic effect. The format is functional, organism-based. Also on record: dose 1 mg/kg. The note with it: Heart. The essentials: as §2
The test system of data set [18] is Canis familiaris. Briefly: Effect on ischemic arrhythmias was studied in dogs, by glass bead method. 60 mg/kg was administered perorally and percent sinus beats after compound administration, was reported. The format is functional, Canis lupus familiaris. The note with it: route oral. Put shortly: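 Conscious dogs; ventricular arrhythmias induced by inserting a glass bead into a coronary artery, with marked arrhythmias persisting for 24 h. Compound given orally. Lead II ECG recorded continuously by telemetry. Percent sinus beats measured before and after dosing, and duration of effect in min recorded.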

Data set [19] deals with Canis familiaris. Briefly: Effect on ischemic arrhythmias was studied in dogs. 10 mg/kg was injected intravenously and percent sinus beats after compound administration, was reported. The data set is classed as functional, Canis lupus familiaris. The following applies: route intravenous. The essentials:
as §1

In data set [20] the test system is Canis familiaris. Description: Effect on ischemic arrhythmias was studied in dogs. 10 mg/kg was injected intravenously and percent sinus beats before compound administration, was reported. The data set is classed as functional, Canis lupus familiaris. The note with it: route intravenous. The essentials: as §1
For data set [21], the system named is Mus musculus. Description: Compound was evaluated for ventricular extrasystole, 30 min before aconitine infusion, at a dose of 30 mg/kg, perorally administered in mice; S=significant antiarrhythmic effect. The following applies: Heart. The data set is classed as functional, organism-based. Details: dose 30 mg/kg. The essentials: as §2
For data set [22], the system named is Mus musculus. Description: Compound was evaluated for ventricular tachycardia activity in intravenously administered mice, 3 min before aconitine infusion, at a dose of 10 mg/kg; S=significant antiarrhythmic effect. The data set is classed as functional, organism-based. The following applies: Heart. Details: dose 10 mg/kg. The essentials:
as §2

Data set [23] deals with Mus musculus. Briefly: Compound was evaluated for ventricular extrasystole activity, 3 min before aconitine infusion, at a dose of 10 mg/kg, intravenously administered in mice; S=significant antiarrhythmic effect. The format is functional, organism-based. Also on record: dose 10 mg/kg. The note with it: Heart. Put shortly:
as §2

Data set [24] relates to Canis familiaris. Briefly: Effect on ischemic arrhythmias was studied in dogs, by glass bead method. 60 mg/kg was administered perorally and percent sinus beats before compound administration, was reported. The data set is classed as functional, Canis lupus familiaris. The note with it: route oral. The essentials: as §1

For the molecule `C=C(c1c(Cl)ccc(Cl)c1OCC(O)CNC(C)C)n1ccnc1` (centres undefined), the Sinus beats with Canis familiaris [1] is recorded as 69.3%; in the data set on Canis familiaris [2], 9.3%; with Canis familiaris [3], 88.9%; in the data set with Canis familiaris [4] it was 5.8%. This molecule yielded a Decrease in the data set filed under Cavia porcellus of 45.7%. The Activity entry in the data set on Mus musculus [5], in the data set with Mus musculus [6] and in the data set with Mus musculus [9] was “Anti-arrhythmic” in each case. The pA2 in [7] is 5.29; in data set [8] it was 4.86.

With `C=C(c1cc(Cl)ccc1OCC(O)CNC(C)(C)C)n1cccn1` (centres undefined), the Sinus beats was 14.3% in the data set on Canis familiaris [3] and 1.8% with Canis familiaris [4]. In the data set listed under Cavia porcellus, this molecule yielded a Decrease of 45.7%. Also, the Activity entry in the data set on Mus musculus [5] and in the data set with Mus musculus [11] was “Anti-arrhythmic” in each case. The molecule further returned an LD50 in [10] of 32.5 mg/kg. Moreover, the values for the pA2 in data set [7] and in data set [8] were 6.99 and 6.9, respectively.

`C=C(c1c(C)ccc(Cl)c1OCC(O)CNC(C)C)n1ccnc1` (centres undefined): the Activity result in the data set with Mus musculus [12], in the data set on Mus musculus [13] and with Mus musculus [14] was “Anti-arrhythmic” in each case. Besides, the pA2 was 5.55 in data set [7] and 5.67 in data set [8].

As for `C=C(c1c(Cl)ccc(Cl)c1OCC(O)CNCC(C)C)n1ccnc1` (centres undefined), the Duration in the data set listed under Canis familiaris [15] was 60 min and 180 min. For the same molecule, the Sinus beats in the data set on Canis familiaris [1] was found to be 44.8%; with Canis familiaris [2], 9.9%; with Canis familiaris [3] it was 94.5%; in the data set with Canis familiaris [4], 6.5%. Further, the Decrease in the data set filed under Cavia porcellus stood at 34.9%. The Activity result in the data set on Mus musculus [16], in the data set on Mus musculus [13], in the data set on Mus musculus [6] and in the data set on Mus musculus [17] was “Anti-arrhythmic” each time. The pA2 in data set [7] was 5.81; in data set [8], 4.89.

Take `C=C[C@H]1CN2CC[C@H]1C[C@@H]2[C@@H](O)c1ccnc2ccc(OC)cc12` [QUINIDINE]: the Sinus beats in the data set with Canis familiaris [18] is given as 58.3%; with Canis familiaris [19], 74.1%; in the data set on Canis familiaris [20], 14.1%; in the data set on Canis familiaris [24], 4.2%. Moreover, in the data set filed under Cavia porcellus, the Decrease is on record as 26.4%. Further, the Activity result with Mus musculus [21], in the data set on Mus musculus [22], with Mus musculus [14] and with Mus musculus [23] was “Anti-arrhythmic” each time.

With `CC(C)N(CCC(C(N)=O)(c1ccccc1)c1ccccn1)C(C)C` (centres undefined) [DISOPYRAMIDE], the Sinus beats with Canis familiaris [18] turned out to be 66.2%; in the data set with Canis familiaris [19] it was 88.4%; in the data set with Canis familiaris [20], 22.4%; in the data set with Canis familiaris [24] it was 10.1%. This molecule yielded a Decrease in the data set listed under Cavia porcellus of 15.7%. In addition, the Activity entry in the data set on Mus musculus [21], in the data set on Mus musculus [22], with Mus musculus [14] and in the data set on Mus musculus [23] was “Anti-arrhythmic” in each case. Besides, the LD50 in [10] came to 30 mg/kg.
